Measurements as given in ChEMBL document CHEMBL3600316, “Discovery of an 8-methoxytetrahydroisoquinoline derivative as an orally active N-type calcium channel blocker for neuropathic pain without CYP inhibition liability” (Bioorg Med Chem, 2015).

Tests used:
[1] = biological target: T1, CYP3A4 (Homo sapiens, UniProt P08684); experiment: Time-dependent inhibition of CYP3A4 in human liver microsomes assessed as residual enzyme activity using midazolam as substrate preincubated for 30 mins by fluorescence-based assay; conditions: probe midazolam
T1 sequence (P08684 whole entry): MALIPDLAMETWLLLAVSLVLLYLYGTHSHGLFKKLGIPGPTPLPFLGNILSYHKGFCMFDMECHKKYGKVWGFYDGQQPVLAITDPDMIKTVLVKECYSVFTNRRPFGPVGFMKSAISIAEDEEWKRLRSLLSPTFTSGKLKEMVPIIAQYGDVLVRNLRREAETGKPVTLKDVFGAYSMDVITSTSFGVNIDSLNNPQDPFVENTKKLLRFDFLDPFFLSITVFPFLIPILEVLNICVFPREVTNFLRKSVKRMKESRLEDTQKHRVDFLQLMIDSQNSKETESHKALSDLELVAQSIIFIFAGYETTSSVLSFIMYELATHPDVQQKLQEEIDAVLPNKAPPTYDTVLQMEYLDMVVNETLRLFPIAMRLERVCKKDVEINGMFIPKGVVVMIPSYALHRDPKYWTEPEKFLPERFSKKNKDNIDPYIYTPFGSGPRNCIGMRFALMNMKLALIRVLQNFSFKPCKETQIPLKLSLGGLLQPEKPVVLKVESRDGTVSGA

[2] = biological target: Cytochrome P450 2D6 (Homo sapiens, UniProt P10635); experiment: Inhibition of CYP2D6 (unknown origin) by fluorescence-based assay
Sequence of Cytochrome P450 2D6 (P10635 whole entry): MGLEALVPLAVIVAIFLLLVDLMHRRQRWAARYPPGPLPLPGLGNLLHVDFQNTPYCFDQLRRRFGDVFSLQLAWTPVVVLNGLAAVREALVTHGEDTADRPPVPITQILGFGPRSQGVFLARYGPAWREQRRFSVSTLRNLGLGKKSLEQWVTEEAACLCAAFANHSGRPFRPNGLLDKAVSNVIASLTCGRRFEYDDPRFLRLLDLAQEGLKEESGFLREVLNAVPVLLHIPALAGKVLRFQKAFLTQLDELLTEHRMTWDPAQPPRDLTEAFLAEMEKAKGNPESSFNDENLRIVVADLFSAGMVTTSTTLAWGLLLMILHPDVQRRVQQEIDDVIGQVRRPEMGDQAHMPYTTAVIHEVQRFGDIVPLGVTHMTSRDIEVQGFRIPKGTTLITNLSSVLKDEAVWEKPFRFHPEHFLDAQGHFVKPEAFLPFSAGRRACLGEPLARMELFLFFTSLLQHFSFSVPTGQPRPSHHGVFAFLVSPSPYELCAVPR

[3] = Inhibition of N-type calcium channel in human IMR-32 cells by FLIPR calcium imaging assay; format: cell-based
Outline: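 FLIPR calcium imaging in IMR-32 human neuroblastoma cells with nitrendipine present to block endogenous L-type channels; IC50 determined in duplicate in one experiment, advanced compounds tested in several repeat assays.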

[4] = biological target: T1, CYP3A4; experiment: Reversible inhibition of CYP3A4 in human liver microsomes assessed as residual enzyme activity using midazolam as substrate by fluorescence-based assay; conditions: probe midazolam
[5] = system: Mus musculus; experiment: Antinociceptive activity in ddY mouse at 100 mg/kg, po by formalin test; format: functional
[6] = system: Rattus norvegicus; experiment: Analgesic activity in po dosed Sprague-Dawley rat L5/L6 SNL model assessed as reduction of mechanical allodynia; format: functional
Outline: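 Male Sprague-Dawley rats, L5/L6 spinal nerve ligation model; drug suspended/diluted in 0.5% methylcellulose, given orally at 0.3–10 mg/kg (dose as free form).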

[7] = biological target: Cytochrome P450 2C9 (Homo sapiens, UniProt P11712); experiment: Inhibition of CYP2C9 (unknown origin) by fluorescence-based assay; format: ADME
Sequence of Cytochrome P450 2C9 (P11712 whole entry): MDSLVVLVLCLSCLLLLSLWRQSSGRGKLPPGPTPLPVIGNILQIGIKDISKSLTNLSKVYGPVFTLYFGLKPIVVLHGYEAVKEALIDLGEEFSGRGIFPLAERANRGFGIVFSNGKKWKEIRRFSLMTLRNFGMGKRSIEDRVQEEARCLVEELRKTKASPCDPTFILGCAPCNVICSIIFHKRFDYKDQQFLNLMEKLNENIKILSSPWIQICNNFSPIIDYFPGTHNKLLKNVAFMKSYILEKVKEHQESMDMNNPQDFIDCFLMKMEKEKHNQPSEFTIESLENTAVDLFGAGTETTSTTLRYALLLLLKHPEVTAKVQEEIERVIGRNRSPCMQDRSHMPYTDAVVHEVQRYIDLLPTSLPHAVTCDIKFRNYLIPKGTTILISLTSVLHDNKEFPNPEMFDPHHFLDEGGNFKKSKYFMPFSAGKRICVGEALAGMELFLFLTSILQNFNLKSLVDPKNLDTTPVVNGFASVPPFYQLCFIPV
Outline: (§1)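 Fluorescence-based assay with fluorogenic substrate, as for CYP1A2 and 2D6; IC50 determined.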

[8] = biological target: Voltage-gated L-type calcium channel (Homo sapiens, UniProt Q13936+Q13698+Q01668+O60840); experiment: Inhibition of L-type calcium channel in human IMR-32 cells by FLIPR calcium imaging assay; format: cell-based
[9] = Clearance in human liver microsomes; format: ADME; conditions: read-out: CLH
[10] = biological target: Cytochrome P450 2C19 (Homo sapiens, UniProt P33261); experiment: Inhibition of CYP2C19 (unknown origin) by fluorescence-based assay; format: ADME; outline: as §1
Sequence of Cytochrome P450 2C19 (P33261 whole entry): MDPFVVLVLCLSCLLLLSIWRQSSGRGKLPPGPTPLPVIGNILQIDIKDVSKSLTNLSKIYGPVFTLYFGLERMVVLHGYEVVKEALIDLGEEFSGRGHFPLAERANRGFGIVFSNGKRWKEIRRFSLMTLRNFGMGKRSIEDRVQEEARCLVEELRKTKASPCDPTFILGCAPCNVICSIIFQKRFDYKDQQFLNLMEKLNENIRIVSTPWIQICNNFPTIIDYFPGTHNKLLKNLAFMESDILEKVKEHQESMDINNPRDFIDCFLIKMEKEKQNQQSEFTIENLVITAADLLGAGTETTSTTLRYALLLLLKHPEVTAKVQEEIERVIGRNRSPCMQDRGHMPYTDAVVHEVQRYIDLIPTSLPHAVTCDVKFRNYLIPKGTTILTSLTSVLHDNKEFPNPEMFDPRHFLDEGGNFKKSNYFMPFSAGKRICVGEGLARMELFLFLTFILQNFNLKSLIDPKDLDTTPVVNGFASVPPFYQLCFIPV

SMILES	activity at 30 min [1] [%]	IC50 [2] [nM]	IC50 [3] [nM]	activity [4] [%]	inhibition in vivo at 100 mg/kg [5] [%]	ED50 [6] [mg/kg]	IC50 [7] [µM]	IC50 [8] [µM]	CLint scaled [9] [mL/min/kg]	IC50 [10] [µM]
COc1cccc2c1C(C1CCCCC1)N(C(=O)CNC[C@@H](C)O)CC2 (stereo partly specified)	58	30200	1400	85						
C[C@@H](O)CNCC(=O)N1CCc2ccccc2C1C1CCCCC1 (stereo partly specified)	95	1100	2000	92	39					
C[C@@H](O)CNCC(=O)N1CCc2ccccc2[C@@H]1C1CCCCC1	87	1400	1700	105	55					
C[C@@H](O)CNCC(=O)N1CCc2ccc(C#N)cc2C1C1CCCCC1 (stereo partly specified)			2600							
Cc1ccc2c(c1)CCN(C(=O)CNC[C@@H](C)O)C2C1CCCCC1 (stereo partly specified)			2400							
C[C@H](O)CNCC(=O)N1CCc2ccccc2C1C1CCCCC1 (stereo partly specified)	91	1600	1500	96	0					
C[C@@H](O)CNCC(=O)N1CCc2cc(C(N)=O)ccc2C1C1CCCCC1 (stereo partly specified)			> 10000							
CCc1ccc2c(c1)C(C1CCCCC1)N(C(=O)CNC[C@@H](C)O)CC2 (stereo partly specified)	65	1300	890	85						
COc1ccc2c(c1)C(C1CCCCC1)N(C(=O)CNC[C@@H](C)O)CC2 (stereo partly specified)	83	3700	1600	97						
CC[C@@H](O)CNCC(=O)N1CCc2ccccc2C1C1CCCCC1 (stereo partly specified)	88	1000	1500	87	19					
C[C@@H](O)CNCC(=O)N1CCc2ccccc2[C@@H]1c1ccccc1	94	2200	2400	98						
COc1cccc2c1CCN(C(=O)CNC[C@@H](C)O)C2C1CCCCC1 (stereo partly specified)	63	< 780	2000	107						
O=C(CNCC1(O)CCCCC1)N1CCc2ccccc2C1C1CCCCC1 (stereo unspecified)					62					
O=C(CNCC1(O)CCCCC1)N1CCc2ccccc2[C@@H]1c1ccccc1		< 390	1000							
C[C@@H](O)CNCC(=O)N1CCc2c(F)cccc2C1C1CCCCC1 (stereo partly specified)	49	< 390	1200	95						
COc1ccc2c(c1)CCN(C(=O)CNC[C@@H](C)O)C2C1CCCCC1 (stereo partly specified)	97	< 780	1900	93						
COc1cccc2c1[C@@H](c1ccccc1)N(C(=O)CNC[C@@H](C)O)CC2	91		3300	110						
CC(C)c1ccc2c(c1)C(C1CCCCC1)N(C(=O)CNC[C@@H](C)O)CC2 (stereo partly specified)	43	1900	1300	88						
CC(C)(O)CNCC(=O)N1CCc2ccccc2C1C1CCCCC1 (stereo unspecified)			1700		7.7					
C[C@@H](O)CNCC(=O)N1CCc2ccc(F)cc2C1C1CCCCC1 (stereo partly specified)	80	1300	2300	109						
Cc1ccc2c(c1)C(C1CCCCC1)N(C(=O)CNC[C@@H](C)O)CC2 (stereo partly specified)			1700							
C[C@@H](O)CNCC(=O)N1CCc2cccc(F)c2C1c1ccccc1 (stereo partly specified)	95	1300	1000	103						
Cc1cccc2c1C(c1ccccc1)N(C(=O)CNC[C@@H](C)O)CC2 (stereo partly specified)	89	5600	1300	100						
CC(C)(C)[C@@H](CO)NCC(=O)N1CCc2ccccc2C1C1CCCCC1 (stereo partly specified)	33	68	1400	65	40					
CC(C)C[C@@H](CO)NCC(=O)N1CCc2ccccc2C1C1CCCCC1 (stereo partly specified)	46	44	1100	69	32					
CC[C@H](O)CNCC(=O)N1CCc2ccccc2C1C1CCCCC1 (stereo partly specified)	83	< 300	1900	81	27					
C[C@@H](O)CNCC(=O)N1CCc2cccc(F)c2C1C1CCCCC1 (stereo partly specified)			2500							
C[C@@H](O)CNCC(=O)N1CCc2cc(F)ccc2C1C1CCCCC1 (stereo partly specified)	91	1600	1600	92						
COc1cccc2c1[C@H](c1ccccc1)N(C(=O)CNC[C@@H](C)O)CC2	90		1400	94	77	2.8	> 50	> 10	45.9	> 50
C[C@@H](O)CNCC(=O)N1CCc2cc(C#N)ccc2C1C1CCCCC1 (stereo partly specified)			3100							
